An excerpt weighted towards active compounds, which were near 5.1% of everything screened.
APP 5'UTR act – activates APP 5'UTR luciferase reporter; activation, % at 2 µM; SH-SY5Y APP 5'UTR luciferase reporter, luminescence; zero percent = DMSO vehicle wells; actives 1% (n = 190,000); AID 1276;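 active = activation above a set limit, based on mean plus 3 SD of controls, cut at about 140% in these data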
STAT3 activator – activators of IL-6 induced STAT3 signaling; U3A cells, IL-6 STAT3-luciferase reporter, luminescence; 100% = signal with IL-6 EC80 alone; activation (% of control), % at 5.6 µM; actives 0.91% (n = 190,000); AID 871;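 active = activation above the screen-wide mean of compound activation plus 3 SD, cut at about 130% in these data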;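 note: 0% = background luminescence of wells with medium and substrate only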
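System – human U3A cells carrying STAT3-luciferase construct · Probe or stimulus – Interleukin-6, 33 ng/mL · Schedule – compound 1 h, then IL-6 6 h at 37 °C · Signal – luminescence from STAT3-driven luciferase reporter · Evaluation – percent of IL-6-only median luminescence · Benchmarks – IL-6-only high control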
NF-kB expr up – compounds increasing NF-kB expression in human neuronal cells; NF-kB reporter expression; active compounds read high; fold change at 12.5 µM; actives 1.6% (n = 190,000); in the data active = fold change above about 3.3
STAT1 inh – reduces IFN-gamma driven STAT1 reporter signal | NIH 3T3 STAT1-luciferase reporter, luminescence | inhibition, % at 5.5 µM | actives 0.35% (n = 200,000);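 active = inhibition above a set limit, the mean inhibition across all tested compounds plus 3 SD, cut at about 34% in these data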;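 note: 0% = IFN-gamma with DMSO and 100% = IFN-gamma with 300 µM nifuroxazide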
STAT3 blocker – reduces IL-6 driven STAT3 reporter signal. U3A cells, IL-6 STAT3-luciferase reporter, luminescence; host cell line lacks STAT1. actives 0.89% (n = 190,000). inhibition, % at 5.5 µM;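 active = inhibition above the mean inhibition across all screened compounds plus 3 SD, cut at about 44% in these data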;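 note: 0% = DMSO only wells and 100% = 100 µM nifuroxazide control wells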
STAT1 act – STAT1 signaling activation; NIH 3T3 STAT1-luciferase reporter, IFN-gamma, luminescence; 100% = IFN-gamma alone, no compound; AID 932; actives 2.6% (n = 200,000); activation (% of control), % at 5.5 µM;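 active = activation above the screen-wide mean activation plus 3 SD, cut at about 130% in these data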;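 note: raw ratio to IFN-gamma control signal so 100% means no change and 0% no light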
STAT1 activ conf – STAT1 activation, confirmation assay. shares compounds with STAT1 act. NIH 3T3 STAT1-luciferase reporter, IFN-gamma potentiation, luminescence; 100% = IFN-gamma EC80 alone, no compound. activation (% of control), % at 5.7 µM. actives 97% (n = 1,200). AID 1262;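 active = activation above a set limit carried over from the earlier primary STAT1 screen, cut at about 140% in these data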;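 note: simple ratio to median IFN-gamma plus DMSO wells so 0% means no light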
NFkB act STAT1ct – NF-kappaB activation in STAT1 activator counter-screen. shares compounds with STAT1 act. HEK293T NF-kB luciferase reporter, TNF-alpha stimulated, luminescence; 100% = TNF-alpha with vehicle only. activation (% of control), % at 5.7 µM. actives 43% (n = 1,200). AID 1306;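 active = activation above the mean of solvent-only control wells plus 3 SD, set per campaign, cut at about 130% in these data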;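 note: TNF-alpha given at a submaximal dose yielding about 80% of full reporter signal; values are well signal over median control so 100% means no change and 0% no light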
STAT3 act STAT1c – counter-screen for STAT1 activators: human STAT3 activation; activation (% of control), % at 5.7 µM; shares compounds with STAT1 act; AID 1316; U3A cells STAT3-luciferase reporter, IL-6, luminescence; cells lack STAT1; 100 = IL-6 alone, no compound effect; actives 46% (n = 1,200);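 active = activation above the solvent-only control well mean plus 3 SD, set per plate batch, cut at about 110% in these data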;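 note: 0% = no luminescence and 100% = median IL-6 plus DMSO wells; higher means more STAT3 reporter activation so hits are non-selective activators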
* = called active by the depositor.

`c1ccc2c(c1)CCN(c1nc3cc4c(cc3s1)OCO4)C2` gave APP 5'UTR act 151*, STAT3 activator 86, NF-kB expr up 12*, STAT1 inh -88, STAT3 blocker 22, STAT1 act 180*, STAT1 activ conf 261*, NFkB act STAT1ct 136* and STAT3 act STAT1c 107.
COc1ccc2nc(-c3ccccc3)[nH]c2c1 was read as APP 5'UTR act 178*, STAT3 activator 74, NF-kB expr up 5.5*, STAT1 inh -45, STAT3 blocker 34, STAT1 act 153*, STAT1 activ conf 199*, NFkB act STAT1ct 124 and STAT3 act STAT1c 104.
Screening Cc1[nH]n(-c2ccccc2)c(=O)c1/C=N/O returned APP 5'UTR act 10, STAT3 activator 103, NF-kB expr up 1.2, STAT1 inh 0, STAT3 blocker -1 and STAT1 act 100.
`C/C(=C\c1ccccc1)C(=O)Nc1nccs1` gave APP 5'UTR act 99, STAT3 activator 98, NF-kB expr up 2.6, STAT1 inh -58, STAT3 blocker 6, STAT1 act 154*, STAT1 activ conf 163*, NFkB act STAT1ct 123 and STAT3 act STAT1c 95.
For CCN=c1scc(C)n1/N=C/c1cc(Br)c(O)c(OC)c1 the results were APP 5'UTR act 22, STAT3 activator 99, NF-kB expr up 1.1, STAT1 inh -4, STAT3 blocker 11 and STAT1 act 102.
CN(C)S(=O)(=O)c1ccc(C(=O)Nc2ccc(Cl)cc2)cc1 was read as APP 5'UTR act -3, STAT3 activator 89, NF-kB expr up 1.2, STAT1 inh -11, STAT3 blocker 22 and STAT1 act 110.
Screening Cc1cc(C(=O)Nn2c(-c3ccncc3)nc3ccccc3c2=O)ccc1[N+](=O)[O-] returned APP 5'UTR act 18, STAT3 activator 95, NF-kB expr up 1.4, STAT1 inh 9, STAT3 blocker 7 and STAT1 act 91.
Screening Cc1cc(C)cc(NC(=S)Nc2ccccn2)c1 returned APP 5'UTR act 12, STAT3 activator 127, NF-kB expr up 1.1, STAT1 inh 4, STAT3 blocker -26 and STAT1 act 96.
For CNc1ccccc1C(=O)OCC(=O)c1ccccc1 the results were APP 5'UTR act -4, STAT3 activator 99, NF-kB expr up 1.4, STAT1 inh -27, STAT3 blocker -1 and STAT1 act 124.
For COc1cccc(-c2cn3nc4c(nc3n2)CCCC4)c1 the results were APP 5'UTR act 170*, STAT3 activator 88, NF-kB expr up 3.6*, STAT1 inh -66, STAT3 blocker 16, STAT1 act 160*, STAT1 activ conf 191*, NFkB act STAT1ct 111 and STAT3 act STAT1c 89.
COc1cc2[nH]c(=S)nc(NCc3ccccn3)c2cc1OC was read as APP 5'UTR act 21, STAT3 activator 90, NF-kB expr up 1.1, STAT1 inh -4, STAT3 blocker 18 and STAT1 act 103.
O=C(NCCc1ccccc1)c1ccc(Cl)nc1 was read as APP 5'UTR act 73, STAT3 activator 97, NF-kB expr up 3, STAT1 inh -54, STAT3 blocker 8, STAT1 act 156*, STAT1 activ conf 163*, NFkB act STAT1ct 118 and STAT3 act STAT1c 121*.
For CCS(=O)(=O)N1Cc2ccccc2CC1C(=O)Nc1nc2ccccc2s1 (centres undefined) the results were APP 5'UTR act 210*, STAT3 activator 83, NF-kB expr up 0.91, STAT1 inh -82, STAT3 blocker 22, STAT1 act 174*, STAT1 activ conf 230*, NFkB act STAT1ct 123 and STAT3 act STAT1c 119*.

Screens deposited in PubChem BioAssay by several laboratories.
